# Assay outcomes (PubChem)
# An excerpt weighted towards active compounds, which were near 2.5% of everything screened.
# SENP7 block – blocks the human protease SENP7; 1.5% of 330,000 active; Q9BQF6; recombinant SENP7, Z-RLRGG-aminoluciferin luminescence, 40 min; inhibition, % at 5 µM;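 active = inhibition above about 50% at the single test dose, limit read from the data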
# SENP8 block-1 – SENP8 (human) protease inhibition; AID 602440; inhibition, % at 20 µM; 0.64% of 360,000 active; recombinant SENP8, Nedd8 substrate fluorescence; in the data active = inhibition mostly above about 40%, no sharp cut-off; inactive = mostly below about 27%
# SENP8 block-2 – blocks the human protease SENP8; 1.2% of 330,000 active; AID 2540; Q96LD8; inhibition, % at 10 µM; purified SENP8, Z-RLRGG-aminoluciferin cleavage, luminescence; in the data active = inhibition above about 50%
# SENP1 inh – blocks the human SENP1 SUMO protease catalytic domain; AID 624204; 0.21% of 360,000 active; Q9P0U3; recombinant SENP1 catalytic domain, CyPet-SUMO1-YPet FRET cleavage; inhibition, % at 10 µM;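 active = inhibition at least 30% at 10 µM, raw YFP signal under a set limit, fluorescence ratio 0.5 to 1.5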
#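 Controls: no-enzyme wells low, DMSO-plus-enzyme wells high control. Test system: human recombinant His6-tagged SENP1 catalytic domain enzyme. Reagent: SFCypet-SUMO1-SFYpet FRET protein substrate, 25 nM final. Doses: one dose per compound, 10 µM, 0.5% DMSO. Detection: FRET, CFP and YFP emission. Timing: 50 min reaction at room temperature.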
# SENP6 block – blocks the human protease SENP6; Q9GZR1; Recombinant SENP6 catalytic domain, aminoluciferin luminescence; inhibition, % at 10 µM; 1.8% of 330,000 active;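 active = inhibition above about 50% at the single tested dose, limit read from the data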
# Target sequence (Q9GZR1 628-1112 limits assumed): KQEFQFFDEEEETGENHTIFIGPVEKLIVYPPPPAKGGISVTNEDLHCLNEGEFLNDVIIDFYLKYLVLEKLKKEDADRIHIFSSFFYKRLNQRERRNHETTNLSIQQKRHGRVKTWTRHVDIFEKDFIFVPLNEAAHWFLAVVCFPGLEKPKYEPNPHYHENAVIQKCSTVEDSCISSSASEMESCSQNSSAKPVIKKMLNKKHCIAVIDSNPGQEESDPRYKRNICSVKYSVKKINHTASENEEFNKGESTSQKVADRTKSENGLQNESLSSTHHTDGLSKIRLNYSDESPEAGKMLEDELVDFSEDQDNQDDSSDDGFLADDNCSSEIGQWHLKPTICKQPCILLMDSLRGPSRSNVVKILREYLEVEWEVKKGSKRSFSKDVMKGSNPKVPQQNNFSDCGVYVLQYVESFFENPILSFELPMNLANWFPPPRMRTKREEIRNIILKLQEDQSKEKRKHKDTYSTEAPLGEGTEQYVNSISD
# SENP8 inh conf – confirmation of human SENP8 protease inhibitors; shares compounds with SENP8 block-1; purified SENP8, Nedd8-AMC/pro-Nedd8 cleavage fluorescence, 30 min; inhibition, % at 25 µM; 15% of 1,400 active; AID 624319; in the data active = inhibition mostly above about 39%, no sharp cut-off; inactive = mostly below about 34%
# A number is an active result; n = inactive; x = no result given; ! = a repeat was not active.
SMILES,SENP7 block,SENP8 block-1,SENP8 block-2,SENP1 inh,SENP6 block,SENP8 inh conf
CSc1nncc(/C(C)=N\Nc2cccc(C)c2)n1,n,46,n,n,n,n
Cc1nc2c3cc(F)ccc3n(Cc3ccc(F)cc3)c2s1,n,n,n,n,n,x
Cc1cc2ccccn2c1C(=O)c1ccc(NN)c([N+](=O)[O-])c1,n,42,n,n,n,n
COc1ccc(NC(=O)C2CCCN(S(=O)(=O)c3cccnc3)C2)c(OC)c1 (centres undefined),n,n,n,n,n,x
COc1cccc(C(C)(O)c2nc(-c3cc(F)cc(F)c3)cs2)c1 (centres undefined),x,n,x,n,x,x
Cc1ccccc1NNC(N)=S,n,51,n,n,n,n
COC(=O)C(CC(C)C)NC(=O)c1ccc([N+](=O)[O-])cc1 (centres undefined),n,43,n,n,n,n
CCn1c(C)nc2cc(C(=O)NNS(=O)(=O)c3ccccc3F)ccc21,n,42.4,n,n,n,n
CCO[C@H]1C[C@@H](c2ccc(CC)cc2)N(S(=O)(=O)c2ccc(C)cc2)C2CC(c3ccc(CC)cc3)N(S(=O)(=O)c3ccc(C)cc3)CC21 (some centres undefined),x,n,x,n,x,x
Cc1ccc(CNc2ccc3c(c2)nc(C)n3C)cc1,n,n,n,n,n,x
COc1ccc(C(=O)C(CCCCC(CN(C)C)C(=O)c2ccc(OC)cc2)CN(C)C)cc1 (centres undefined),n,42,n,n,n,n
COC(=O)CCCC1=CC2=CC(=O)C(C)(OC(=O)c3cccs3)C(=O)C2=CN1CCCCO (centres undefined),n,52.8,n,n,n,55.5
N#CC1(CCCN2CCCCC2)c2ccccc2CCc2ccccc21,n,41,n,n,n,n
CCOC(=O)COc1ccc(/C=C2/SC(=Nc3ccccc3)N(Cc3cccnc3)C2=O)cc1OC,n,43,n,n,n,n
COc1ccc(/C=C/c2c([N+](=O)[O-])c(=O)n(C)c(=O)n2C)cc1OC,n,n,n,n,n,x
CCCCN1C2CCCC1CC(NC(=O)c1cccc(OC)c1)C2 (centres undefined),n,n,n,n,n,x
Cc1[nH]n2c(=O)cc(-c3ccc([N+](=O)[O-])cc3)nc2c1-c1ccccc1,n,44.2,n,n,n,n
CCN1/C(=C\c2ccc3cc(C)ccc3[n+]2CC)Sc2cc(C)c(C)cc21,x,n,x,n,x,x
O=C(Nc1ccc([N+](=O)[O-])cc1)Nc1ccc(N2CCOCC2)c2nonc12,n,46,n,n,n,n
COc1ccc2c3c1OC1CC(O)C=CC31CCN(C)C2 (centres undefined),n,42!,n,n,n,n
Cc1ccc(C(=O)Nc2nccc(-c3cccs3)n2)cc1,n,n,n,n,n,x
c1cncc(-c2nc(-c3cccs3)cs2)c1,n,n,n,n,n,x
CCN(CC)CCCOC(=O)C(c1ccccc1)c1ccccc1,n,62,n,n,n,n
CCOc1ccc(N(CC(=O)NC2CCCCC2)C(=O)CNC(=O)c2cccs2)cc1,n,n,n,n,n,x
Cc1cc([N+](=O)[O-])nn1CCCC(=O)NCc1ccc(F)cc1,n,n,n,n,n,x
SMILES,SENP7 block,SENP8 block-1,SENP8 block-2,SENP1 inh,SENP6 block,SENP8 inh conf
COc1ccc(OC)c(CNC(=O)C(C)n2nc(C)c3c(C)n(-c4ccccc4)nc3c2=O)c1 (centres undefined),n,n,n,n,n,x
C=CCN1C=C2C(=O)C(C)(OC(=O)c3cnc4ccccc4n3)C(=O)C=C2C=C1/C=C/COC (centres undefined),n,n,n,n,n,x
CCCCc1ccc(NC(=S)Nc2ccc(Nc3ccc(OC)cc3)cc2)cc1,n,42,n,n,n,n
C=CCc1ccc(OC)c(OC)c1,n,52,n,n,n,n
COc1ccc(N2CCN(C(=O)C3CCN(C(=O)c4ccc([N+](=O)[O-])cc4)CC3)CC2)cc1,n,n,n,n,n,x
C/C(=N\Nc1ccc(S(N)(=O)=O)cc1[N+](=O)[O-])c1ccc2c(c1)OCO2,x,47.4,x,n,x,n
O=C1O[C@@H]([C@H](O)CO)C(O)=C1O,n,40.4,n,n,n,n
CC(NC(=O)COC(=O)c1ccc([N+](=O)[O-])o1)c1ccccc1 (centres undefined),n,57.1,n,n,n,87.9
CC(=O)c1cc(C#N)c(Oc2ccc(Cl)cc2Cl)nc1C,n,n,n,n,n,x
COc1ccc(NC(=O)c2ocnc2C)cc1OC,n,n,n,n,n,x
Cc1cccn2c(CN3CCCC(c4ccccc4)C3)c(C(=O)N3CCOCC3)nc12 (centres undefined),n,n,n,n,n,x
COc1ccc(OC)c(CN2C(=O)c3ccccc3C2c2nnnn2Cc2ccccc2)c1 (centres undefined),x,n,x,n,x,x
Cc1nn(-c2ccccc2)c(N2CCCC2)c1/C=N/Nc1ccc(S(=O)(=O)Nc2ccccc2)cc1[N+](=O)[O-],n,64,n,n,n,n
CSc1ncnc2c1ncn2CCCN1CCN(c2ccccn2)CC1,x,n,x,n,x,x
Cc1nnsc1S(=O)c1ccc(Cl)c(Cl)c1 (centres undefined),n,n,n,n,n,x
O=C(CCS(=O)(=O)c1cccc2nonc12)NCCc1ccccc1,n,41,n,n,n,n
CC1=NN(c2ccc(C)cc2C)C(=O)C1C(c1cccc(O)c1)C1C(=O)N(c2ccc(C)cc2C)N=C1C (centres undefined),n,60,n,n,n,44
CCCC[C@@H]1CC2=C(C(=O)OC(C)(C)O2)[C@H](c2ccc(C(C)C)cc2)O1,x,n,x,n,x,x
CCOc1ccc(N2C(=O)Cc3ccccc3C2=O)cc1,n,75,n,n,n,n
CCOc1ccc(CCNC(=O)C(C)n2nc(C)n3c(cc4occc43)c2=O)cc1OCC (centres undefined),n,42,n,n,n,n
CCc1nc(SCC(=O)N2CCCc3ccccc32)c2oc3ccccc3c2n1,n,46.3,n,n,n,n
O=C1N(Cc2ccccc2)c2ccc(Br)cc2[C@]12C[C@H](O)CO2,x,n,x,n,x,x
C[C@H]1CN([C@@H](C)CO)C(=O)CCCn2cc(nn2)CO[C@@H]1CN(C)S(=O)(=O)c1ccc(Oc2ccccc2)cc1,x,n,x,n,x,x
S=C(NNc1cccc(Cl)c1)NC1CCCCC1,n,49,n,n,n,n
CCOCCOc1cc(NCc2ccccc2)c2ncn(C(C)C)c2c1,x,40,x,n,x,80
Cc1ccc2c(c1)C(=O)CCN2,n,n,n,n,n,x
O=C(CNC(=O)c1ccccc1)Oc1cccc(Cl)c1,n,n,n,n,n,x
O=C(NCCNc1ccc([N+](=O)[O-])cc1C(F)(F)F)c1ccccc1F,n,44,n,n,n,n
COc1ccccc1NC(=S)N1CCCc2ccccc21,n,n,n,n,n,x
